PLCg1 inh: PLC-gamma1 enzyme inhibitors, primary screen, biochemical, fluorescence, purified enzyme. fluorogenic substrate. inhibition, % at 12.2 µM. 0.84% of 370,000 active; in the data active means inhibition above about 9.5%
sPLA2-III inh: human group III sPLA2 inhibitors, primary screen, biochemical, QFRET, BODIPY PC-A2 liposome substrate; AID 743126, 2013; QFRET BODIPY PC-A2 liposome hydrolysis, fluorescence; inhibition, % at 12.2 µM; 0.56% of 370,000 active; Group 3 secretory phospholipase A2 (Homo sapiens), Q9NZ20;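 active means inhibition above mean plus 3 SD of compounds lying within the high and low control bounds, cut at about 19% in these data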
proCasp7 act: procaspase-7 activators, primary screen, counter-screen for procaspase-3 activator project, biochemical, absorbance, HTS, human; activation, % at 8.5 µM; AID 463210, 2010; Caspase-7 (Homo sapiens), P55210; 0.093% of 330,000 active; recombinant procaspase-7, Ac-DEVD-pNA absorbance 405 nm; D23A/D198A/D206A triple mutant, cannot self-cleave; scale: DMSO 0, 5 µM enzyme 100;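 active means percent activation above the screen-wide mean plus 3 SD, cut at about 25% in these data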
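signal = Epi-absorbance of released pNA at 405 nm, two timepoints | assay system = Uncleavable procaspase-7 mutant enzyme | reagent = Ac-DEVD-pNA substrate, 400 µM as added | times = 1 h enzyme–compound preincubation and 2 h substrate reaction, both 25 °C | benchmarks = low DMSO alone, high DMSO plus 5 µM PC-7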
PLCb3 inh: human PLC-beta3 inhibitors, primary screen, biochemical, fluorescence | inhibition, % at 12.2 µM | AID 720704, 2013 | 0.18% of 370,000 active | Purified PLC-beta3, fluorogenic substrate | 1-phosphatidylinositol 4,5-bisphosphate phosphodiesterase beta-3 (Homo sapiens), Q01970; in the data active means inhibition above about 11%
Arr AP2 block: inhibitors of beta-arrestin/AP2 binding, primary screen, biochemical, GPCR trafficking, flow cytometry | FITC-arrestin peptide / GST-AP2 beads; AP2 beta2 appendage carries R879A mutation | inhibition, % at 10 µM | beta-arrestin 1 C-terminal peptide binding to AP2 beta2-adaptin appendage (human) | 0.31% of 340,000 active;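 active means inhibition above a set limit, near 3 SD of compounds lacking own fluorescence, cut at about 54% in these data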
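system = GST-tagged AP2 beta2-adaptin appendage (R879A) on 4 µm glutathione beads | reagent = FITC-labelled arrestin peptide probe, 50 nM final | schedule = compound with beads 12 min RT, then probe 1 h RT | signal = HyperCyt-sampled flow cytometry, FL1 channel, ex 488/em 535 nm | read-out = percent response from loss of bead-bound FITC fluorescence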
procasp3 activ: activators of human procaspase-3 D3A mutant, primary screen, biochemical, absorbance, PC-3 D3A mutant, single concentration | Caspase-3 (Homo sapiens), P42574 | recombinant procaspase-3 D3A, Ac-DEVD-pNA absorbance 405 nm | activation, % at 8.5 µM | 0.11% of 330,000 active | AID 463141, 2010;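 active means activation above the mean of all tested compounds plus 3 SD, cut at about 21% in these data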
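System: Procaspase-3 D3A mutant. Medium: Zinc-free 300 mM NaCl, 50 mM HEPES, 0.01% Triton X-100. Schedule: 1 h preincubation plus 2 h reaction at 25 °C. Measured by: 405 nm absorbance of p-nitroaniline, reads at 0 and 120 min. Read-out: percent activation relative to control range.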
hGIII sPLA2 conf: human group III sPLA2 inhibitors, confirmation, biochemical, QFRET, triplicate | shares compounds with sPLA2-III inh | recombinant hGIII-sPLA2, BODIPY PC-A2 QFRET fluorescence | inhibition, % at 12.2 µM | 34% of 2,000 active;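 active means mean inhibition across triplicates above the hit cutoff set in the earlier primary screen, cut at about 19% in these data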
BODIPY interf: 535nm fluorescence optical interference, confirmation, artefact control for HGIII-sPLA2 inhibitor project, biochemical, QFRET; AID 743282, 2014; BODIPY FL product fluorescence interference; shares compounds with sPLA2-III inh; 8.5% of 2,000 active; inhibition, % at 12.2 µM;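 active means average inhibition above the solvent-only control mean plus 3 SD, cut at about 6% in these data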
BODIPY interf DR: 535nm fluorescence optical interference, dose response, artefact control for HGIII-sPLA2 inhibitor project, biochemical, QFRET. shares compounds with sPLA2-III inh. BODIPY FL product fluorescence interference, cell-free. IC50, µM. 240 tested, under 10 active;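 active means IC50 at or below 10 µM; inactive means IC50 above 10 µM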
Each line names hits and unclear results; the compound was inactive in the other large screens (follow-up assays come after a bar, where shown). The list is not random: actives were taken first. Their share in the collection is about 1.9%.

CC(=O)C1=C(C)Nc2ncnn2C1c1ccc(F)cc1 (stereo not given)	sPLA2-III inh 22 | hGIII sPLA2 conf inactive | BODIPY interf inactive
CCNC(=S)NNc1nnc(-c2ccccc2)c(-c2ccccc2)n1	sPLA2-III inh 24 | hGIII sPLA2 conf 50 | BODIPY interf inactive | BODIPY interf DR inactive
O=C(c1cccc(F)c1)N(Cc1ccccn1)CC1CCCO1 (stereo not given)	none (no result: proCasp7 act, Arr AP2 block, procasp3 activ)
CCCSc1nc2ccccc2n1CC(=O)O	none
COC(=O)[C@@]12CCCCC3=C1N(CCC3)C(=O)[C@H]2CC(=O)N1CCCC1	none (no result: proCasp7 act, Arr AP2 block, procasp3 activ)
COc1cccc2sc(NNC(=O)C3COc4ccccc4O3)nc12 (stereo not given)	sPLA2-III inh 22 | hGIII sPLA2 conf 24 | BODIPY interf inactive
COCCCNC(=O)Cn1nc(Cc2ccncc2)c2ccccc2c1=O	none (no result: proCasp7 act, Arr AP2 block, procasp3 activ)
Cc1ccc(-n2nc3cc(C)c(N)cc3n2)cc1	none
CCNC(=O)CN1C(=O)NC2(CCCc3cc(OC)ccc32)C1=O (stereo not given)	none
O=C1N(Cc2ccccc2)c2ccccc2C12CCCc1oc(CCc3ccccc3)nc12 (stereo not given)	none (no result: proCasp7 act, Arr AP2 block, procasp3 activ)
COc1cccc(N=Nc2ccc(O)c3ncccc23)c1	sPLA2-III inh 25 | hGIII sPLA2 conf 51 | BODIPY interf 14
CCCCNC(=S)Nc1ccc2cn[nH]c2c1	sPLA2-III inh 21.2 | hGIII sPLA2 conf inactive | BODIPY interf inactive
Cc1ccc(NC(=O)C2CCCC2)c(Br)c1	none
N#Cc1ccccc1Cn1c(=O)n(CCCC(=O)NCc2ccc3c(c2)OCO3)c(=O)c2ccccc21	sPLA2-III inh 21 | hGIII sPLA2 conf inactive | BODIPY interf inactive
CCCCC(=O)NC(c1cccs1)c1cc(Cl)c2cccnc2c1O (stereo not given)	sPLA2-III inh 24 | hGIII sPLA2 conf 32 | BODIPY interf inactive | BODIPY interf DR inactive
CC(OC(=O)c1nn(C)c(=O)c2ccccc12)C(=O)NC1CCCCC1C (stereo not given)	sPLA2-III inh 19.4 | hGIII sPLA2 conf inactive | BODIPY interf inactive
Cc1cccc(C2=NN(c3ccccc3)[C@@H](C(=O)N3CCOC3=O)[C@@H]2c2ccc(F)cc2)c1	none
O=[N+]([O-])c1ccc(N2N=C(c3ccco3)CC2c2ccccc2)cc1 (stereo not given)	sPLA2-III inh 23 | hGIII sPLA2 conf 20 | BODIPY interf 9.3
COC(=O)c1ccc(NC(=O)CCN2CCOCC2)cc1	sPLA2-III inh 22 | hGIII sPLA2 conf inactive | BODIPY interf inactive
O=C1C2C3CCCC3=C3CCCC3C2C(=O)N1c1cccc(Cl)c1 (stereo not given)	none
Cc1cccc(C)c1NC(=S)NC1CCCCC1	sPLA2-III inh 24 | hGIII sPLA2 conf 21 | BODIPY interf inactive
CCn1nc(NC(C)=O)c2cc3cccc(C)c3nc21	none
Cc1cccc(C(=O)NC(=S)NNC(=O)c2ccc(Cl)cc2)c1	sPLA2-III inh 24.2 | hGIII sPLA2 conf 39.6 | BODIPY interf inactive | BODIPY interf DR inactive
CCOC(=O)[C@H]1[C@H]2COc3cc(OC)ccc3[C@@H]2N2C(=O)c3cc(OC)ccc3NC(=O)[C@@]12C	sPLA2-III inh 26 | hGIII sPLA2 conf inactive | BODIPY interf inactive
COc1cccc(CC(NC(C)=O)C(=O)NC2CCN(S(=O)(=O)c3ccc(F)cc3)CC2)c1OC (stereo not given)	none
CN(C(=O)COC(=O)Cc1c[nH]c2ccccc12)c1c(N)n(Cc2ccccc2)c(=O)[nH]c1=O	none
Nc1ccc2cc3ccc(N)cc3nc2c1	none (no result: proCasp7 act, Arr AP2 block, procasp3 activ)
Cc1cc(C)nc(Sc2ccc([N+](=O)[O-])cc2[N+](=O)[O-])n1	sPLA2-III inh 20 | hGIII sPLA2 conf inactive | BODIPY interf inactive
Oc1ccc(/C=C/c2ccccc2F)c2cccnc12	sPLA2-III inh 28 (no result: proCasp7 act, Arr AP2 block, procasp3 activ) | hGIII sPLA2 conf inactive | BODIPY interf 9.6
CCc1nc2ccc(C(=O)N3CCN(c4ccccc4F)CC3)cc2nc1CC	none
S=C(NC1CCCC1)NC1CC1	sPLA2-III inh 21 | hGIII sPLA2 conf inactive | BODIPY interf inactive
CC1CC(C)CN(C(=O)Cn2nnc(-c3ccc(Br)cc3)n2)C1 (stereo not given)	none
CCOC(=O)CSC1=C(C#N)C(c2sccc2C)C(C(C)=O)=C(C)N1 (stereo not given)	none
CCOc1ccc(S(=O)(=O)N2CCCCC2)cc1NC(=O)c1ccccc1	none (no result: proCasp7 act, procasp3 activ)
COc1ccccc1NC(=O)CN1CCN(CC(=O)Nc2ccc(C)c(F)c2)CC1	none
CCNC(=O)c1cc2c(c(-c3cccc(-c4cncnc4)c3)n1)[C@@H](CCO)N(C(C)=O)C2	sPLA2-III inh 21 (no result: proCasp7 act, Arr AP2 block, procasp3 activ) | hGIII sPLA2 conf inactive | BODIPY interf inactive
CC(C)(C)NC(=S)NNC(=O)c1ccccc1Cl	sPLA2-III inh 22 | hGIII sPLA2 conf 23 | BODIPY interf inactive
Cc1onc(-c2ccccc2)c1C(N)=O	none
O=C(N[C@@H]1CCCc2c1cnn2-c1ccc(F)cc1F)c1ccccn1	none (no result: proCasp7 act, Arr AP2 block, procasp3 activ)
Cc1cc(C(=O)O)c(CSc2ncn[nH]2)o1	sPLA2-III inh 21 | hGIII sPLA2 conf inactive | BODIPY interf inactive
CCOC(=O)C1=C(COC(=O)c2cccc(N(C)C)c2)NC(=O)NC1C (stereo not given)	none
CCC(=O)NC(c1ccc(Cl)cc1Cl)c1ccc2cccnc2c1O (stereo not given)	sPLA2-III inh 33 | hGIII sPLA2 conf 25 | BODIPY interf inactive
Cc1cc(-c2nc3ncccc3o2)ccc1NC(=S)NC(=O)c1ccco1	sPLA2-III inh 21 | hGIII sPLA2 conf inactive | BODIPY interf inactive
C/C(=N\NC(=S)NCc1ccccc1)c1ccc2ccccc2c1	sPLA2-III inh 19 | hGIII sPLA2 conf inactive | BODIPY interf inactive

Bioassay records: PubChem, several laboratories
